{"source": "ChEMBL document CHEMBL4665633", "about": "“Cereblon versus VHL: Hijacking E3 ligases against each other using PROTACs” (Bioorg Med Chem, 2019)", "assay_type_in_all_cases": "cell-based", "key": {"[1]": {"target": "T1, Protein cereblon/von Hippel-Lindau disease tumor suppressor (Homo sapiens, UniProt P40337+Q96SW2)", "T1 sequence (P40337 whole entry, looked up)": "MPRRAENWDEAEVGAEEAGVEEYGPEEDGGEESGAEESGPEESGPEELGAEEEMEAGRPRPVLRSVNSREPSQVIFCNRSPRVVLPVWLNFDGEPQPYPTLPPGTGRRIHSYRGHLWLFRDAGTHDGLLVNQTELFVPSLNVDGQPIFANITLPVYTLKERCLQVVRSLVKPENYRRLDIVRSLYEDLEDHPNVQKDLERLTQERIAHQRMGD", "T1 sequence (Q96SW2 whole entry, looked up)": "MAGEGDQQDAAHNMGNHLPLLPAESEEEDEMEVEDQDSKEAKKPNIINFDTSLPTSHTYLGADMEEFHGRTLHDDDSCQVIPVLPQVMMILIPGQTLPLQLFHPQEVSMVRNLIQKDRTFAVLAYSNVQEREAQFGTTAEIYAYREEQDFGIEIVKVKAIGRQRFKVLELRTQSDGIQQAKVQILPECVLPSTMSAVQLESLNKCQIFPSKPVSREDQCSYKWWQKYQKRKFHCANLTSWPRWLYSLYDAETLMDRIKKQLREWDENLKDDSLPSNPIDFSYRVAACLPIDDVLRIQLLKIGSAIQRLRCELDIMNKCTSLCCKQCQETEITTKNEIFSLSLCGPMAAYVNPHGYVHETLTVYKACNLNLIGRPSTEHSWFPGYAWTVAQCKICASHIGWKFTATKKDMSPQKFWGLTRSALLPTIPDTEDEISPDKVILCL", "experiment": "Protac activity at VHL/CRBN in HEK293 cells assessed as pVHL19 protein abundance at 100 nM after 4 hrs by Western blot analysis relative to DMSO", "method_in_brief": "(§1)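 HEK293 cells (DMEM, 10% FBS, penicillin/streptomycin, L-glutamine; 37 °C, 5% CO2; ≤30 passages) seeded at 1 × 10⁶ per well overnight, then treated with compound at 0.1% v/v final DMSO. Cells were lysed in RIPA with protease inhibitors and benzonase, then clarified. Equal Bradford-quantified protein was immunoblotted for CRBN/VHL. Bands were normalised to β-tubulin and expressed as % of mean 0.1% DMSO vehicle.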"}, "[2]": {"target": "T1, Protein cereblon/von Hippel-Lindau disease tumor suppressor", "experiment": "Protac activity at VHL/CRBN in human HeLa cells assessed as CRBN protein abundance at 1 uM after 24 hrs by Western blot analysis relative to DMSO", "method_in_brief": "(§2)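 HeLa cells seeded overnight, then exposed to 1 µM compound (0.1% v/v DMSO final) over a time course. Cells were DPBS-washed and RIPA-lysed with protease inhibitors and benzonase; equal protein was loaded. Immunoblots for CRBN and VHL isoforms were quantified against β-tubulin and reported relative to the averaged 0.1% DMSO vehicle.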"}, "[3]": {"target": "T1, Protein cereblon/von Hippel-Lindau disease tumor suppressor", "experiment": "Protac activity at VHL/CRBN in HEK293 cells assessed as pVHL30 protein abundance at 5000 nM after 4 hrs by Western blot analysis relative to DMSO", "method_in_brief": "as §1"}, "[4]": {"target": "T1, Protein cereblon/von Hippel-Lindau disease tumor suppressor", "experiment": "Protac activity at VHL/CRBN in HEK293 cells assessed as pVHL19 protein abundance at 1 uM after 2 hrs by Western blot analysis relative to DMSO", "method_in_brief": "as §1"}, "[5]": {"target": "T1, Protein cereblon/von Hippel-Lindau disease tumor suppressor", "experiment": "Protac activity at VHL/CRBN in HEK293 cells assessed as pVHL30 protein abundance at 5 nM after 4 hrs by Western blot analysis relative to DMSO", "method_in_brief": "as §1"}, "[6]": {"target": "T1, Protein cereblon/von Hippel-Lindau disease tumor suppressor", "experiment": "Protac activity at VHL/CRBN in human HeLa cells assessed as pVHL30 protein abundance at 10 nM after 4 hrs by Western blot analysis relative to DMSO", "method_in_brief": "(§3)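 HeLa cells (5 × 10⁵, DMEM + 10% FBS, 37 °C, 5% CO₂, ≤30 passages) seeded overnight, then treated 4 h with compound at single or graded concentrations (0.1% v/v DMSO final). RIPA lysates equalised by Bradford; SDS-PAGE and anti-CRBN/anti-VHL immunoblots; bands normalised to β-tubulin and expressed as % of mean DMSO vehicle. DC₅₀ from fit of band intensity versus log[concentration].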"}, "[7]": {"target": "T1, Protein cereblon/von Hippel-Lindau disease tumor suppressor", "experiment": "Protac activity at VHL/CRBN in HEK293 cells assessed as CRBN protein abundance at 1000 nM after 4 hrs by Western blot analysis relative to DMSO", "method_in_brief": "as §1"}, "[8]": {"target": "T1, Protein cereblon/von Hippel-Lindau disease tumor suppressor", "experiment": "Protac activity at VHL/CRBN in HEK293 cells assessed as pVHL30 protein abundance at 500 nM after 4 hrs by Western blot analysis relative to DMSO", "method_in_brief": "as §1"}, "[9]": {"target": "T1, Protein cereblon/von Hippel-Lindau disease tumor suppressor", "experiment": "Protac activity at VHL/CRBN in HEK293 cells assessed as CRBN protein abundance at 50 nM after 4 hrs by Western blot analysis relative to DMSO", "method_in_brief": "as §1"}, "[10]": {"target": "T1, Protein cereblon/von Hippel-Lindau disease tumor suppressor", "experiment": "Protac activity at VHL/CRBN in human HeLa cells assessed as CRBN protein abundance at 100 nM after 4 hrs by Western blot analysis relative to DMSO", "method_in_brief": "as §3"}, "[11]": {"target": "T1, Protein cereblon/von Hippel-Lindau disease tumor suppressor", "experiment": "Protac activity at VHL/CRBN in human HeLa cells assessed as pVHL30 protein abundance at 1 uM after 12 hrs by Western blot analysis relative to DMSO", "method_in_brief": "as §2"}}, "data": [{"smiles": "Cc1ncsc1-c1ccc(CNC(=O)[C@@H]2C[C@@H](O)CN2C(=O)[C@@H](NC(=O)COCCCCCOCCOCCCCCOCC(=O)NCCNc2cccc3c2C(=O)N(C2CCC(=O)NC2=O)C3=O)C(C)(C)C)cc1", "note": "(stereo partly specified)", "values": [{"measurement": "Activity", "setting": "[1]", "value": 111, "unit": "%"}, {"measurement": "Activity", "setting": "[2]", "value": 13, "unit": "%"}, {"measurement": "Activity", "setting": "[3]", "value": 124, "unit": "%"}, {"measurement": "Activity", "setting": "[4]", "value": 109, "unit": "%"}, {"measurement": "Activity", "setting": "[5]", "value": 117, "unit": "%"}, {"measurement": "Activity", "setting": "[6]", "value": 64, "unit": "%"}, {"measurement": "Activity", "setting": "[7]", "value": 23, "unit": "%"}, {"measurement": "Activity", "setting": "[8]", "value": 130, "unit": "%"}, {"measurement": "Activity", "setting": "[9]", "value": 91, "unit": "%"}, {"measurement": "Activity", "setting": "[10]", "value": 70, "unit": "%"}, {"measurement": "Activity", "setting": "[11]", "value": 93, "unit": "%"}]}]}
